Assay [1] has as its system SH-SY5Y. Kind of assay: Death of human SH-SY5Y cells in absence of 20 uM Q-VD-OPh by MTS reduction assay. It counts as functional, cell-based.
In assay [2] the test system is SH-SY5Y. As to the kind of experiment: Survival of human SH-SY5Y cells after 24 hrs by MTS reduction assay. Format: functional, cell-based. Background: Tetrazolium dyes change colour on reduction, which living cells bring about.
Assay [3] deals with SH-SY5Y. As to the kind of experiment: Survival of human SH-SY5Y cells at 25 uM by MTS reduction assay. It counts as functional, cell-based. The gist of the method: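 Viability was read by MTS reduction and expressed as percent of untreated cells, as the average ± SE of three independent measurements, representative of two independent experiments.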
Assay [4] can be described thus: Inhibition of starfish CDK1/cyclin B in presence of 15 uM ATP. Further details: species or system Marthasterias glacialis.
In assay [5] the test system is SH-SY5Y. Kind of assay: Survival of human SH-SY5Y cells after 48 hrs by MTS reduction assay. Format: functional, cell-based.
The target in assay [6] is Cyclin-dependent kinase 5/CDK5 activator 1 (Homo sapiens, UniProt Q00535). As to the kind of experiment: (§1) Inhibition of mammalian CDK5/p25. Format: protein-complex assay. The gist of the method:
(§2)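 Recombinant CDK5 and p25, each expressed in E. coli as GST fusions and affinity-purified on glutathione agarose, mixed in equal amounts. Phosphate incorporation onto P81 paper read by scintillation counting, blank subtracted. Activity taken as % of uninhibited. IC50 from dose-response curves.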

In assay [7] the target is Glycogen synthase kinase-3 (Homo sapiens, UniProt P49840+P49841). Kind of assay: Inhibition of porcine brain GSK3alpha/beta. To be noted: Sus scrofa.
Sequence of Glycogen synthase kinase-3 (P49840 whole entry, looked up): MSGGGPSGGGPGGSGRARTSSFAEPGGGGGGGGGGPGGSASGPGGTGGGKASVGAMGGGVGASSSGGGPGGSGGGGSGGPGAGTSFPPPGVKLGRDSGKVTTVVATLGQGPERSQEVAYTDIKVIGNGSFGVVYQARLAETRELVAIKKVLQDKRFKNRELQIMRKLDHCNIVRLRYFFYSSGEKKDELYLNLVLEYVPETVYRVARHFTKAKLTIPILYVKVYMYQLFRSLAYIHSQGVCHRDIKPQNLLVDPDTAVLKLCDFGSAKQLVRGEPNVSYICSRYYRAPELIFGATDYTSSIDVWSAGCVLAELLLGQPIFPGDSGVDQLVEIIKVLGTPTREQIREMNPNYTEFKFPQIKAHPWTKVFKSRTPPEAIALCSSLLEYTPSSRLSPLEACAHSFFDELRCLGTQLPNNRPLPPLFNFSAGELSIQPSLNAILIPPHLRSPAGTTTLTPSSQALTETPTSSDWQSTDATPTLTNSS
Sequence of Glycogen synthase kinase-3 (P49841 whole entry, looked up): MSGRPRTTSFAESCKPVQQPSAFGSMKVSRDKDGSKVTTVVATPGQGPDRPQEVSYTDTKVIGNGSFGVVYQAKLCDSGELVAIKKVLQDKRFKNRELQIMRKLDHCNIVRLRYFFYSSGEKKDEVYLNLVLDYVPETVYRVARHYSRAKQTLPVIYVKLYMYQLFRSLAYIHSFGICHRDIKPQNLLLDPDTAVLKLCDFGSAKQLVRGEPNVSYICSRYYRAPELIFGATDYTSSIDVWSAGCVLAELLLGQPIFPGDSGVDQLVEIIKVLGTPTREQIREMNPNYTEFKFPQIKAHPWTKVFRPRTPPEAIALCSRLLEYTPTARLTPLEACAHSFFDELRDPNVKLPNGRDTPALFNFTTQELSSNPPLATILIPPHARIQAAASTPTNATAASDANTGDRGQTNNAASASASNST
In assay [8] the test system is SH-SY5Y. Kind of assay: Death of human SH-SY5Y cells at 25 uM after 48 hrs by LDH release assay. Format: functional. The gist of the method:
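SH-SY5Y human neuroblastoma cells were grown in DMEM with 2 mM L-glutamine, antibiotics and 10% FCS at 37 °C under 5% CO2. […] Lactate dehydrogenase release was measured 48 h after addition and expressed as percent cell death.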

In assay [9] the test system is SH-SY5Y. Kind of assay: Death of human SH-SY5Y cells in presence of 20 uM Q-VD-OPh by MTS reduction assay. It counts as functional, cell-based.
A further assay deals with HT-29. Kind of assay: Survival of human HT29 cells after 48 hrs by MTS reduction assay. It counts as functional, cell-based. To be noted: ht-29.
For a further assay, the system named is A549. As to the kind of experiment: Survival of human A549 cells after 48 hrs by MTS reduction assay. Format: functional, cell-based. To be noted: a549.
A further assay has as its system PC-3. Kind of assay: Survival of human PC3 cells after 48 hrs by MTS reduction assay. Format: functional, cell-based. To be noted: pc-3.
In another assay the test system is Huh-7. As to the kind of experiment: Survival of human Huh7 cells after 48 hrs by MTS reduction assay. Format: functional, cell-based. To be noted: huh-7.
Another assay concerns F1 (hepatoma cell line). As to the kind of experiment: Survival of mouse F1 cells after 48 hrs by MTS reduction assay. To be noted: F1.
In a further assay the test system is HCT-116. Kind of assay: Survival of human HCT116 cells after 48 hrs by MTS reduction assay. It counts as functional, cell-based. To be noted: hct-116. The essentials:
(§3)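 Viability read by MTS reduction. IC50 taken from dose-response curves, triplicate measurements. HCT116 grown in McCoy's 5A with 10% FCS. MDA-MB-231 grown in DMEM with 10% FCS and seeded at 7500 cells/well.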

The subject of a further assay is HEK293. Kind of assay: Survival of human HEK293 cells after 48 hrs by MTS reduction assay. To be noted: hek293. Format: functional, cell-based.
A further assay relates to BP8. Kind of assay: Survival of […] AhR -/- BP8 cells after 48 hrs by MTS reduction assay. Format: functional, cell-based. To be noted: bp8.
Another assay has as its system MDA-MB-231. As to the kind of experiment: Survival of human MDA-MB-231 cells after 48 hrs by MTS reduction assay. To be noted: mda-mb-231. It counts as functional, cell-based. The gist of the method: as §3
The target of assay [10] is Cyclin-dependent kinase 5/CDK5 activator 1 (Homo sapiens, UniProt Q00535+Q15078). The description is as §1. It counts as protein-complex assay. The essentials:
as §2

Some results are limits rather than exact numbers.

Sequence of Cyclin-dependent kinase 5/CDK5 activator 1 (Homo sapiens, UniProt Q00535) (Q00535 whole entry, the tested form may be a part): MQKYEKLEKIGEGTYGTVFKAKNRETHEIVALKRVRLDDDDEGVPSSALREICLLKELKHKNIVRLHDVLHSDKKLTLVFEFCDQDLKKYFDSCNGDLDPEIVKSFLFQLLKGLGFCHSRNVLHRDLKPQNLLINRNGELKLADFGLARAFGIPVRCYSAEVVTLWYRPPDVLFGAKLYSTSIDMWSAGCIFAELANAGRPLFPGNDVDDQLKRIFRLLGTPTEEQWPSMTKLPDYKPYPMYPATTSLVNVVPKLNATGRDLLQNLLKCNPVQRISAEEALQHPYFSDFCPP
Sequence of Cyclin-dependent kinase 5/CDK5 activator 1 (Homo sapiens, UniProt Q00535) (Q15078 whole entry, further chain, the tested form may be a part): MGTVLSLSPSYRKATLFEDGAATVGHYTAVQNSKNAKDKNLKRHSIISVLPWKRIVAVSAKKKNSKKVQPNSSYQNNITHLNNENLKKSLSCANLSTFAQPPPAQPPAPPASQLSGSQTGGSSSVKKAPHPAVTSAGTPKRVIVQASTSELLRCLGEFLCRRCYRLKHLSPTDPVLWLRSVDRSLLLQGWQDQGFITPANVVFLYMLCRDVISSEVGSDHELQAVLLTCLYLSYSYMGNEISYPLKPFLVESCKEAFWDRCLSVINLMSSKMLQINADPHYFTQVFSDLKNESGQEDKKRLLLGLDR
Sequence of Cyclin-dependent kinase 5/CDK5 activator 1 (Homo sapiens, UniProt Q00535+Q15078) (Q00535 whole entry): as the sequence (Q00535 whole entry, the tested form may be a part) above
Sequence of Cyclin-dependent kinase 5/CDK5 activator 1 (Homo sapiens, UniProt Q00535+Q15078) (Q15078 whole entry): as the sequence (Q15078 whole entry, further chain, the tested form may be a part) above

Broadly, the IC50 is the concentration needed to halve the response being measured. Take `O=Nc1c(-c2c(O)[nH]c3c(Cl)cccc23)[nH]c2ccccc12`: the IC50 in the assay with SH-SY5Y [1] (Homo sapiens, SH-SY5Y, read-out: IC50) is 10 µM; in the assay with SH-SY5Y [2] (Homo sapiens, SH-SY5Y, 24 h), 14 µM; in [4], 3.7 µM; in the assay on SH-SY5Y [5] (Homo sapiens, SH-SY5Y, 48 h) it was 12 µM; in assay [6], 6 µM; in assay [7] it was 21 µM. The IC50 with SH-SY5Y [9] (Homo sapiens, SH-SY5Y) stood at 11 µM. Also, the viability at 25 µM in the assay on SH-SY5Y [3] (Homo sapiens, SH-SY5Y, read-out: Survival) came out at 7%. In the assay with SH-SY5Y [8], this compound came in with an Activity of 92%.
On to `Oc1[nH]c2c(Br)cccc2c1C1=Nc2ccccc2/C1=N\OCCN1CCNCC1`, for which the IC50 is 6.3 µM in the assay with HT-29; 5.9 µM with A549; 6.1 µM with PC-3; 10 µM in the assay with SH-SY5Y [1]; 5.3 µM with Huh-7; 10.5 µM with SH-SY5Y [2] (sh-sy5y). The IC50 worked out at 1700 nM with F1 (hepatoma cell line); 5.4 µM in the assay with HCT-116; 5 µM in the assay with HEK293; 6.2 µM in the assay on SH-SY5Y [5] (sh-sy5y); 5.6 µM with BP8; 5.3 µM in the assay with MDA-MB-231. The IC50 is greater than 10 µM in assay [10] and 10.3 µM in the assay on SH-SY5Y [9] (sh-sy5y). For the same compound, in the assay on SH-SY5Y [3], the Survival is 3%. Moreover, the Activity in the assay with SH-SY5Y [8] is listed as 94%.
